Screening results from PubChem.
NR2E3 ag-1: inhibitors of NR2E3-RetCOR corepressor binding, primary screen, NR2E3 agonist project, biochemical, TR-FRET, GST-NR2E3, biotin-RetCOR | Photoreceptor-specific nuclear receptor (Homo sapiens), Q9Y5X4 | 1536-well | inhibition of corepressor binding, % at 4.78 µM | actives 0.12% (n = 320,000) | AID 2300, 2010;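 active = percent inhibition above the cutoff of mean plus 3 SD of all tested compounds, set per screening campaign, cut at about 20% in these data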;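 also: 0% = DMSO wells and 100% = biotin wells as full block of FRET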
Target sequence (Q9Y5X4 whole entry, looked up): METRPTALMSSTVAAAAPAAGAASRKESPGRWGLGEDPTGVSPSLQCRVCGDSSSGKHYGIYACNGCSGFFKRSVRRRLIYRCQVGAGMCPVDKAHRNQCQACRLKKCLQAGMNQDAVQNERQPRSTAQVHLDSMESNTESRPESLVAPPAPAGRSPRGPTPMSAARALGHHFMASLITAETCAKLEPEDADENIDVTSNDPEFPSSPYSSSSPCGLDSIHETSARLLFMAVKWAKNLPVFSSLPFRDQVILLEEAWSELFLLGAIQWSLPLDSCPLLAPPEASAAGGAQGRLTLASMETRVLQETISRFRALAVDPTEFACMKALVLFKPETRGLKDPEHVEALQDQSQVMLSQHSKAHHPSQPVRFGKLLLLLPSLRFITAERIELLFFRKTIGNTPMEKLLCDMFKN
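Material: NR2E3–RetCOR corepressor complex | Quantity: 1.35 nM GST-tagged NR2E3 final | Schedule: 5 h at 4 °C | Replication: Singlicate compound wells | Reagent: RetCOR corepressor, biotinylated, 7 nM | Controls: Biotin wells as high control, 0.6% DMSO wells as low control | Signal: TR-FRET, Eu(K)-anti-GST donor, streptavidin-D2 acceptor, ex 340, em 617/671 nm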
bovine MsrA act: bovine MsrA enzyme activators, primary screen, biochemical, absorbance, HTS; Methionine sulfoxide reductase A (Bos taurus); purified bovine MsrA, absorbance read-out; activation, % at 10.6 µM; actives 0.3% (n = 360,000); in the data active = activation above about 7.5%;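 also: 0% = vehicle and 100% = reference activator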
GalR3 antag: GalR3 antagonists in HEK293 cells, primary screen, cell-based, fluorescence readout | Galanin receptor type 3 (Homo sapiens), O60755 | HEK293 GalR3-CNG cAMP membrane potential fluorescence; galR3 body fused to GalR1 C-terminus | AID 651719, 2012 | actives 0.44% (n = 360,000) | inhibition, % at 3 µM;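 active = inhibition above the screen-wide average plus 3 SD, cut at about 13% in these data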;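 also: forskolin and galanin both at EC90 stimulate the cells; cAMP rise reported by CNG channel membrane potential dye signal; 0% = forskolin plus galanin with DMSO and 100% = forskolin alone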
NadD inh: inhibitors of S. aureus NadD, primary screen, biochemical, colorimetric, uHTS. inhibition, % at 20 µM. Nicotinate-nucleotide adenylyltransferase NadD (Staphylococcus aureus N315). purified NadD enzyme, colorimetric absorbance read-out. actives 0.78% (n = 360,000); in the data active = inhibition above about 26%
NR2E3 ag-2: NR2E3 agonists in two-hybrid cells, primary screen, cell-based, luminescence, CHO-S, Gal4-NCOR/VP16-NR2E3. luciferase. AID 602229, 2012. Photoreceptor-specific nuclear receptor (Homo sapiens), Q9Y5X4. inhibition of corepressor binding, % at 3.98 µM. actives 0.35% (n = 360,000);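 active = inhibition above the mean of all tested compounds plus 3 SD, cut at about 70% in these data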;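 also: 0% = DMSO with NR2E3 transfected cells and 100% = cells lacking NR2E3 construct; higher means lower luciferase signal from less NR2E3 corepressor binding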
MsrA inhibitor: bovine MsrA enzyme inhibitors, primary screen, biochemical, absorbance, HTS. inhibition, % at 15.5 µM. actives 0.75% (n = 360,000). AID 651718, 2012. purified bovine MsrA, absorbance read-out; in the data active = inhibition above about 4.5%;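 also: 0% = vehicle wells with enzyme and 100% = reference inhibitor wells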
NR2E3 ag conf: NR2E3 agonist confirmation in cells, cell-based, luminescence, CHO-S two-hybrid. actives 51% (n = 2,300). inhibition, % at 3.98 µM. CHO-S mammalian two-hybrid NR2E3-NCOR, luciferase luminescence. shares compounds with NR2E3 ag-2;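 active = average inhibition above a cutoff equal to the mean inhibition of all tested compounds plus one SD, cut at about 70% in these data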;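 also: 0% = DMSO in NR2E3 cells and 100% = DMSO in cells lacking NR2E3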
GAL4-VP16 luc: GAL4-VP16 reporter modulators, confirmation, counter-screen for NR2E3 agonist project, cell-based, luminescence, CHO-S, high throughput | inhibition, % at 3.98 µM | AID 624379, 2012 | shares compounds with NR2E3 ag-2 | actives 29% (n = 2,300) | CHO-S GAL4-VP16 luciferase reporter;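 active = mean inhibition above a cutoff equal to the average over all tested compounds plus one standard deviation, cut at about 70% in these data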;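 also: luciferase from a UAS reporter driven by GAL4-VP16 transactivation; 0% = DMSO with VP16-transfected cells and 100% = DMSO with cells lacking VP16; higher means less reporter light so more repression of VP16 activity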
An asterisk follows results filed as active; · = no result given. A selection: hits, their analogues and other compounds. The true share with any hit is near 2.5%.

SMILES	NR2E3 ag-1	bovine MsrA act	GalR3 antag	NadD inh	NR2E3 ag-2	MsrA inhibitor	NR2E3 ag conf	GAL4-VP16 luc
O=c1[nH]c(C2CCN(S(=O)(=O)c3ccc4c(c3)OCCO4)CC2)nc2c1nnn2Cc1ccccc1	·	-10	-9	2	8	0	·	·
Nc1cc(S(=O)(=O)Nc2ccccc2Cl)ccc1N1CCOCC1	0	0	-4	-2	-17	1	·	·
Cc1ccc(C)c(S(=O)(=O)N2CCN(C(=O)C3CCN(c4ncnc5sc(C)c(C)c45)CC3)CC2)c1	3	-8	-5	10	78*	-1	67	63
COc1cc(N(C)C)ccc1C=c1c2ccccc2n2c1cc(-c1ccccc1)[n+]2C	·	4	-7	13	87*	0	91*	65
S=c1nc2ccccc2c2nc(-c3ccccc3Br)[nH]n12	7	3	-8	-1	78*	1	-9	-12
c1cc(CNc2ccc3c(c2)OCCO3)ccn1	-4	-11	-3	3	62	1	-4	-2
Cc1cnc(NC(=O)CCCc2nc3ccccc3s2)s1	8	-4	-1	-2	109*	0	98*	23
COc1ccc(CCC(=O)Nc2ccc(OC)c(S(=O)(=O)N3CCCCC3)c2)cc1OC	1	-2	-3	1	-24	0	·	·
Cc1cc(/C=N/n2cnnc2)c(C)n1-c1ccc(OCc2ccccc2F)cc1	4	-2	-13	2	66	-1	96*	79*
CC(C)c1ccc(CC(=O)N2CCC2(C)C(=O)Nc2ccccc2)cc1 (stereo unspecified)	·	-2	-6	-4	-4	0	·	·
COc1cnc(-c2ccccn2)nc1Oc1ccc(Cl)c2ccccc12	0	-5	-4	27	64	0	11	35
N#Cc1c(-c2cccs2)nc(SCc2ccc(Cl)cc2)[nH]c1=O	·	-3	-2	16	78*	2	97*	69
CC(=O)N1CCC(C(=O)N2CCN(S(=O)(=O)c3cccs3)CC2)CC1	-4	-2	-2	1	-20	0	·	·
COc1ccc(-c2cc(=O)oc3cc(O)ccc23)cc1	2	-8	-6	-4	-33	2	·	·
COC(=O)C(NS(=O)(=O)c1cccc(S(=O)(=O)NC(C(=O)OC)c2ccccc2)c1)c1ccccc1 (stereo unspecified)	3	-1	-5	1	-3	-1	·	·
O=C(O)CCC(=O)Nc1nnc(C(F)(F)F)s1	-2	-4	0	-3	4	-1	·	·
COC(=O)c1cc(CSc2nnc(NC3CCCCC3)s2)oc1C	1	-8	-7	0	58	1	60	58
COc1ccc(NC(=O)c2sc(=O)n(Cc3ccc(F)c(Cl)c3)c2C)cc1OC	·	0	-1	-8	57	0	76*	28
C=CCn1c(C)cc(C(=O)CSc2nc3ccccc3[nH]2)c1C	-2	-1	-6	-3	64	1	33	-36
O=C(CSc1ccc2ccccc2c1)Nc1ncccn1	0	-2	0	1	-32	1	·	·
CCOC(=O)C(=O)Nc1nc(-c2ccc3c(c2)CCN3C(=O)C2CC2)c(C)s1	5	-3	-9	7	-9	0	·	·
Cc1sc(NC(=O)CN2CCCC2)nc1-c1ccc2c(c1)CCN2C(=O)c1cccc(F)c1	4	-1	-7	16	-8	1	·	·
COC(=O)C(CC(C)C)NC(=O)c1ccc([N+](=O)[O-])c(C)c1 (stereo unspecified)	-2	0	-3	-1	1	-1	·	·
COc1ccc(OC)c(/C=C2\Oc3cc(OCC(=O)N4CC(O)C[C@H]4C(=O)O)ccc3C2=O)c1 (stereo partly specified)	0	-5	-5	-4	-4	4	·	·
CC1(C)C(=O)Nc2ccccc2N1C(=O)CSc1nc(-c2ccccc2)cs1	3	0	-2	0	1	0	·	·
SMILES	NR2E3 ag-1	bovine MsrA act	GalR3 antag	NadD inh	NR2E3 ag-2	MsrA inhibitor	NR2E3 ag conf	GAL4-VP16 luc
CC(=O)c1ccc(OCC(=O)OCC(=O)NCc2ccco2)cc1	1	-2	1	-3	-18	-1	·	·
Cc1nnc(NC(=O)c2sc3ccccc3c2Cl)s1	3	-2	-6	-2	-185	3	·	·
NC(=S)NN=Cc1nccc2c(C(F)(F)F)cccc12	·	-2	-3	-1	65	2	-10	21
CCOc1ccccc1NC(=O)COC(=O)c1ccccc1SCC(=O)N1CCCC1	4	-4	-2	-2	-7	0	·	·
COc1cccc(OCc2cc(C(=O)N3CCC(c4ccncc4)CC3)no2)c1	0	-3	-2	-6	85*	-1	89*	80*
CC(=O)c1cn(CCOc2ccccc2C)c2ccccc12	2	-2	4	-2	70*	0	94*	79*
C=CCNC(=O)c1onc(CSc2ccc(C(C)C)cc2)c1C(=O)O	3	0	-6	-1	-4	0	·	·
O=C1NC[C@@H](CCCCN2C[C@H](Cc3ccc(O)cc3)N(Cc3ccccc3)C(=O)C2=O)N(CCc2ccc(O)cc2)C1=O	·	-3	-6	2	-2	0	·	·
Cc1[nH]n(-c2ccccc2)c(=O)c1C(=O)c1ccc(Cl)cc1	3	-1	2	-2	-26	1	·	·
O=C(CCCC(=O)c1ccccc1)Nc1ccc(F)cc1	-2	-4	-10	-6	-35	-1	·	·
CCCOc1ccc(F)cc1-c1cc(C(=O)NCc2ccc(C(F)(F)F)cc2)[nH]n1	·	-4	·	0	52	·	6	17
